# Source: PubChem
# Compounds with a hit are over-represented: about 3.5% of the library has one in this group of screens.
# MrgX1 PAM: human MrgX1 positive allosteric modulation, primary screen; Q96LB2; MrgX1-HEK293, Fluo-4 calcium flux, FDSS; stronger effect = higher value; B-score at 10 µM; 310,000 compounds, 0.63% hits;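 active = plate-corrected calcium response at least 3 library SD above typical, normal starting fluorescence, not activating the receptor alone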;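 note: compound read alongside a low EC10 to EC30 dose of BAM8-22 agonist; peak minus trough fluorescence over baseline measured at the second addition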
# Target sequence (Q96LB2 whole entry, looked up): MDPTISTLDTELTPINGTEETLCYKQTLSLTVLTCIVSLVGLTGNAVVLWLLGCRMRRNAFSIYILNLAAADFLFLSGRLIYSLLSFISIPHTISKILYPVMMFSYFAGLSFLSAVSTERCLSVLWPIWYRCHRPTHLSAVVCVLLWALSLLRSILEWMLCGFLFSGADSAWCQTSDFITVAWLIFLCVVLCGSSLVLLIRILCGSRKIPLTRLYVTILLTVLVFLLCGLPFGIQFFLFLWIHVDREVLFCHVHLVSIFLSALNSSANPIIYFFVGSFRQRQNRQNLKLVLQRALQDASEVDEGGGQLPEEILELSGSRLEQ
# RGS4 act: potentiators or activators of RGS4; 310,000 compounds, 0.92% hits; B-score at 10 µM; HEK293 M3R/inducible RGS4, carbachol calcium flux Fluo4; stronger effect = lower value; AID 463111;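 active = B-score of the integrated calcium signal more than 4 SD below the library mean, with starting fluorescence not abnormally high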;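 note: negative B-score means reduced calcium response which marks RGS4 activation or potentiation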
#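 Also added: carbachol at ECmax as muscarinic agonist stimulus; Assay system: HEK293 cells with stable M3R and inducible RGS4; Timing: overnight RGS4 induction, 30 min dye load 37 °C, 20 min compound RT; Measured by: Fluo4-AM (2 µM) calcium-flux fluorescence, kinetic read.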
# MrgX1 antagonist: human MrgX1 receptor antagonism, primary screen | Q96LB2 | MRGX1-HEK293 calcium flux, Fluo-4, BAM8-22 antagonism; stronger effect = lower value | B-score at 10 µM | 310,000 compounds, 1.3% hits;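 active = calcium-response B-score plate-corrected more than 3 library SD below zero, starting fluorescence within 5 deviations, no agonist response on first addition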;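 note: peak minus trough fluorescence over baseline after final BAM8-22 challenge near maximal dose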
# RGS4 inh: human RGS4 inhibition; 310,000 compounds, 0.45% hits; P49798; HEK293 M3R/RGS4 inducible, Fluo-4 calcium flux; stronger effect = higher value; triggered by carbachol at its EC20; B-score at 10 µM;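 active = B-score, a plate-corrected calcium signal, over three deviations above library mean, with baseline fluorescence within five deviations of library mean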;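 note: RGS4 expression induced by doxycycline in cells with stable M3 receptor; B-score is computed from the integrated fluorescence ratio over baseline after carbachol; higher B-score means a larger calcium signal and so more RGS4 inhibition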
# Target sequence (P49798 whole entry, looked up): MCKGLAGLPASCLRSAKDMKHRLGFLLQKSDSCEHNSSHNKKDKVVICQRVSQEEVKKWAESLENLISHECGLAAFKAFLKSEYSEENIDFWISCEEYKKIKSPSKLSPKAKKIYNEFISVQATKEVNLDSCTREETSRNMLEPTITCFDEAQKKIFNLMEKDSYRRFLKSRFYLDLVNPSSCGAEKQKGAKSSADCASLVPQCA
# MrgX1 ag: activates human MrgX1 receptor signaling | Q96LB2 | MrgX1-HEK293 cells, Fluo-4 calcium fluorescence, agonist mode; stronger effect = higher value | B-score at 10 µM | 310,000 compounds, 0.44% hits | AID 588627;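 active = calcium response B-score plate-corrected fluorescence ratio at least 3 library SD, with starting fluorescence B-score inside 5 SD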
#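 Material: MrgX1-expressing HEK293 cells / Dosing: compound as first of three additions / Incubation: overnight seeding, then 1 h dark dye loading / Signal: Fluo-4 NW calcium fluorescence / Evaluation: B-scored fluorescence response ratio / Benchmarks: positive and negative control wells on each plate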
# RGS4 activ val: RGS4 activation, validation assay; shares compounds with RGS4 act; HEK293 M3R/RGS4 inducible, carbachol calcium flux Fluo4; inhibition, % at 10 µM; 1,100 compounds, 89% hits; AID 602282;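 active = inhibition above 3 SD of the buffer control wells, cut at about 41% in these data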;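 note: signal is the integrated peak-minus-minimum Fluo4 fluorescence over baseline ratio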
# M3R Ca counter: counter-screen for RGS4 activators: effect in non-induced cells | shares compounds with RGS4 act | HEK293 M3R non-induced RGS4, Fluo4 calcium flux; after carbachol challenge at its EC90 | inhibition, % at 10 µM | 1,100 compounds, 82% hits;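 active = inhibition exceeding 3 SD of buffer-only control wells, cut at about 26% in these data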;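 note: percent drop in integrated peak-minus-baseline over baseline Fluo4 ratio after carbachol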
# Starred values were filed as active, the others as inactive; i = inactive; · = not tested or not shown.
SMILES,MrgX1 PAM,RGS4 act,MrgX1 antagonist,RGS4 inh,MrgX1 ag,RGS4 activ val,M3R Ca counter
CCN(CC(=O)Nc1cccc(S(=O)(=O)N2CCOCC2)c1)Cc1ccccc1,i,i,i,i,i,·,·
Cc1ccc(C(=O)NC(=S)NNC(=O)c2ccccc2O)cc1,i,i,i,i,i,·,·
CCOc1cc(Cl)c(S(=O)(=O)NCCCn2ccnc2)cc1Cl,i,i,i,i,i,·,·
COC(=O)c1cc2ccsc2n1Cc1cc(=O)n2ccccc2n1,i,-10*,i,i,i,90*,63*
CCCCc1nc2cc(C(=O)NCc3nccn3CC)ccc2o1,i,-9.1*,i,i,i,92*,78*
CC1CCCN(CCOc2cccc(Oc3ccccc3)c2)C1 (configuration not stated),i,-8.6*,i,i,i,90*,57*
Cc1noc(C)c1COc1cccc(C(=O)OC(C)C(=O)Nc2c(C)n(C)n(-c3ccccc3)c2=O)c1 (configuration not stated),i,i,i,i,i,·,·
C=CCSc1nc2ccccc2c(=O)n1Cc1ccccc1,i,i,i,i,i,·,·
CC(C)Cc1ccc(C(C)C(=O)N2CCOCC2)cc1 (configuration not stated),i,i,i,i,i,·,·
Cc1nc(Cl)nc(N(C)c2ccccc2)c1[N+](=O)[O-],i,i,i,i,i,·,·
COc1ccc(OC)c(S(=O)(=O)CC(O)COc2ccccc2Cl)c1 (configuration not stated),i,i,i,i,i,·,·
CC(CN1CCCCC1)OC(=O)C(C)(c1ccccc1)c1ccccc1 (configuration not stated),i,-7.9*,i,i,i,90*,54*
OC1(C#CCCN2CCCCC2)c2ccccc2-c2ccccc21,i,-8.7*,i,i,i,92*,60*
Cc1ccc(OCc2cc(C(=O)N3CCC(C(O)C(C)C)CC3)no2)cc1C (configuration not stated),i,i,i,i,i,·,·
COc1ccc(NC(=O)CN(C)C(=O)c2cc(-c3ccc(OC)cc3)nc3ccccc23)cc1,i,-8.1*,i,i,i,54*,84*
CC(CSc1nc2ccccc2s1)Cn1c(N2CCCC2)nc2c1c(=O)[nH]c(=O)n2C (configuration not stated),i,i,i,i,i,·,·
O=C(CNC(=O)c1ccccc1)NCC(O)c1ccc([N+](=O)[O-])cc1 (configuration not stated),i,i,i,i,i,·,·
CC1=C(c2ccccc2)SC2=NCCN21,i,-9.7*,i,i,i,75*,31*
COc1ccc(C(=O)Nc2ccccc2C(=O)NCCN2CCOCC2)cc1OC,i,i,i,i,i,·,·
O=C(Cc1ccccc1)N1CCC(c2ccccc2)C1 (configuration not stated),i,i,i,i,i,·,·
C=CCn1c(SCc2csc(-c3ccc(C)cc3)n2)nnc1-c1ccccc1OC,i,i,-6*,i,i,·,·
CCCCOc1ccc(C(=O)N2CCC(C)CC2)cc1,i,i,i,i,i,·,·
COc1ccc([N+](=O)[O-])cc1NC(=O)Cn1ccc(C(F)(F)F)n1,i,i,i,i,i,·,·
Cc1ccc(/C(O)=C2/C(=O)C(=O)N(c3ccccn3)C2c2ccc([N+](=O)[O-])cc2)cc1 (configuration not stated),i,i,-4.8*,i,i,·,·
CN(C)CCCN1C(=O)C(O)=C(C(=O)c2cccs2)C1c1cccc([N+](=O)[O-])c1 (configuration not stated),6.6*,i,i,i,i,·,·
SMILES,MrgX1 PAM,RGS4 act,MrgX1 antagonist,RGS4 inh,MrgX1 ag,RGS4 activ val,M3R Ca counter
O=C(NC(=S)N1CCCC1)c1ccccc1Cl,i,i,i,i,i,·,·
Cc1ccccc1CC1(CO)CCCN(C(=O)c2ccc3ncccc3c2)C1 (configuration not stated),i,-10*,i,i,i,62*,84*
CC(=O)N1CCN(CC(=O)Nc2cc(S(=O)(=O)N3CCOCC3)ccc2C)CC1,i,i,i,i,i,·,·
CCN(C1CCCCC1)S(=O)(=O)c1ccc(S(=O)(=O)N2CCN(CCC#N)CC2)cc1,i,-9.1*,i,i,i,90*,65*
CCN(CC)CCC(=O)N1c2ccccc2Sc2ccc(Cl)cc21,i,i,i,i,i,·,·
COc1cc(C(=O)NC(=S)Nc2ccc3[nH]c(=O)[nH]c3c2)cc(OC)c1OC,i,i,i,i,i,·,·
CCCCCCCOC(=O)c1ccc(OC(=O)c2cccnc2)cc1,i,-8.4*,i,i,i,90*,59*
CCn1ccnc1CN(C)C(=O)C1CCC(=O)N(Cc2cccc(C(F)(F)F)c2)C1 (configuration not stated),i,i,i,i,i,·,·
Nc1c(C(=O)c2ccco2)oc2ccccc12,i,i,i,i,i,·,·
COC(=O)c1ccc(N(CC(=O)NC2CCCC2)C(=O)c2ccc(C)s2)cc1,i,-8.9*,i,i,i,0,0
O=c1c2c(nc3n1CCCCC3)-c1ccccc1CC21CCCC1,i,-11*,i,i,i,93*,94*
CCOc1ccc2nc(NC(=O)C3(C)CC3(Br)Br)sc2c1 (configuration not stated),i,-8.1*,i,i,i,68*,84*
COc1ccc(S(=O)(=O)N2CCCC2CNC(=O)C(=O)Nc2cccc(F)c2)cc1 (configuration not stated),i,i,i,i,i,·,·
COc1ccc(Cl)cc1S(=O)(=O)Nc1ncn[nH]1,i,i,i,i,i,·,·
CCCn1c(SCC(=O)Nc2cccc(NC(C)=O)c2)nnc1C(C)C,i,i,i,i,i,·,·
